*1 amine or outer side, *2 acyl side, *3 side chain or, on linkers, in order; H or OH if unused. Where a SMILES comes first, the peptide text is derived from it. Bridges are numbered along the chain shown (N, C = ends). [ ]: non-standard residue; d: D form. The star is where a group is joined. pTerphenylCO(4''-OnC5H11) = CCCCCOc1ccc(-c2ccc(-c3ccc(C(=O)*)cc3)cc2)cc1; Orn(4R-OH,5R-OH) = O=C([C@H](C[C@@H](O)[C@@H](O)N[*:3])N[*:1])[*:2]; hTyr(3S-OH,4S-OH) = N[C@H](C(=O)O)[C@H](O)[C@@H](O)c1ccc(O)cc1; Pro(3S-OH,4S-Me) = C[C@H]1CN[C@H](C(=O)O)[C@H]1O; Hyp = O=C(O)[C@@H]1C[C@@H](O)CN1
Legend:
CYP2C8 = target: T1, CYP2C8 (Homo sapiens, UniProt P10632); experiment: Inhibition of human CYP2C8 at 17.5 uM in presence of rosiglitazone; type: ADME; details: probe rosiglitazone
T1 sequence (P10632 whole entry): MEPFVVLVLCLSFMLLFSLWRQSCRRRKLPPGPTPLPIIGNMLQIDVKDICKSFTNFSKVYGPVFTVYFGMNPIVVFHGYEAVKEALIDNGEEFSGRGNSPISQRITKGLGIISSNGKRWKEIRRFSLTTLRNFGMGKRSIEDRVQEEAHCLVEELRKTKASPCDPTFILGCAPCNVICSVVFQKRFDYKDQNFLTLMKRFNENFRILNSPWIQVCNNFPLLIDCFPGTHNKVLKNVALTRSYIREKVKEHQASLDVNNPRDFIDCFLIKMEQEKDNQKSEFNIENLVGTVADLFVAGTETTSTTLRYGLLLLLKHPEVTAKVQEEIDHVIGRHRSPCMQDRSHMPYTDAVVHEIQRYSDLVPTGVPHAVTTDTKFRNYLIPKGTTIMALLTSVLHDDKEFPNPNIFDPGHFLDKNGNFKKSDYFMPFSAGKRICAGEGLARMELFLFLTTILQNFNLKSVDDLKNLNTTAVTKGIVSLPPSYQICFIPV
In short: (§1)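 Heterologously expressed human CYP2C8, with rosiglitazone N-desmethylase as the marker reaction. […] Incubations run in duplicate.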

Cytochrome P450 2C19 = Cytochrome P450 2C19 (Homo sapiens, UniProt P33261); experiment: Inhibition of human CYP2C19; type: ADME
Cytochrome P450 2C19, sequence (P33261 whole entry): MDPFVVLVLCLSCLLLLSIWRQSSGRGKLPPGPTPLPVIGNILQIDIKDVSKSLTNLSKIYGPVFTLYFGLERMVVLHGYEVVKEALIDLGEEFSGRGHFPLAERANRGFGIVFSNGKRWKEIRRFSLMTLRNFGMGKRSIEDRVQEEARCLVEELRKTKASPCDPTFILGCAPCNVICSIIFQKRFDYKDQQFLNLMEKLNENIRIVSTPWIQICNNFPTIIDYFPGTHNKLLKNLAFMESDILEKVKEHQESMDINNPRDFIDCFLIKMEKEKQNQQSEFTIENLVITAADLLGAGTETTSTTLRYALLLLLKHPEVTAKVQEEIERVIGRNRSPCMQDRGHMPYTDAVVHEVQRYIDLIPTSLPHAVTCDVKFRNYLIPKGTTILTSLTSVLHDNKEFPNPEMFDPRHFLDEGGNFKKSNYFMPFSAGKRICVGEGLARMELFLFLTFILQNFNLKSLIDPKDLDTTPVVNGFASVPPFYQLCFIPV

[1] = Tmax in human plasma at 100 mg, iv by LC-MS/MS analysis; type: ADME, organism-based
In short: (§2)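 Nine healthy adult men, single i.v. infusion of [14C]drug over 100 min at 1 mg/min (planned 100 mg; mean delivered 88.3 mg). Heparinized blood taken from predose through day 10 and at follow-up. Parent drug in plasma measured by validated LC-MS/MS. Noncompartmental analysis; values are means (%CV).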

Plasma = experiment: Clearance in human plasma at 100 mg, iv by LC-MS/MS analysis; type: ADME, organism-based; details: in vivo; in short: as §2
[2] = Mean residence time in human plasma at 100 mg, iv by LC-MS/MS analysis; type: ADME, organism-based; in short: as §2
Cytochrome P450 2B6 = target: T2, Cytochrome P450 2B6 (Homo sapiens, UniProt P20813); experiment: Inhibition of human CYP2B6; type: ADME
T2 sequence (P20813 whole entry): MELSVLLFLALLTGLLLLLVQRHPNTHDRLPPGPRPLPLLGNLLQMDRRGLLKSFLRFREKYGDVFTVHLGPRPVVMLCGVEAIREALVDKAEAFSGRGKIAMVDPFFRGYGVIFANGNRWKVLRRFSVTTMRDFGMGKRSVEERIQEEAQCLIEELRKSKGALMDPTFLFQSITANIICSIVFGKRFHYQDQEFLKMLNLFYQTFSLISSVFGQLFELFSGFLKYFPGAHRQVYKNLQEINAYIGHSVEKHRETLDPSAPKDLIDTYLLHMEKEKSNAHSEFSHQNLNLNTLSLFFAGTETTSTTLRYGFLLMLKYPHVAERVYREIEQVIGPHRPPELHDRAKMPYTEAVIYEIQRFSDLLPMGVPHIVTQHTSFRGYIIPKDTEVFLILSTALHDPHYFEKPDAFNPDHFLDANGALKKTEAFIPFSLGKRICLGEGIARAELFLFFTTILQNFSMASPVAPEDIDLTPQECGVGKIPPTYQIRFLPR
In short: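 Pooled liver microsomes from 53 human donors. Marker reactions: bupropion hydroxylase for CYP2B6. Incubations run in duplicate. IC50 taken from four to six concentrations.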

[3] = Volume of distribution at steady state in human plasma at 100 mg, iv by LC-MS/MS analysis; type: ADME, organism-based; details: read-out: Vdss
In short: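 Healthy adult men (n = 9), single i.v. infusion of [14C]drug over 100 min at 1 mg/min. 100 mg was planned; the mean dose actually given was 88.3 mg. Heparinized blood drawn from 0 h through day 10 and at 6–8 weeks. Parent drug in plasma measured by validated LC-MS/MS. Noncompartmental analysis, given as mean (%CV).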

Cytochrome P450 2C9 = Cytochrome P450 2C9 (Homo sapiens, UniProt P11712); experiment: Inhibition of human CYP2C9; type: ADME
Cytochrome P450 2C9, sequence (P11712 whole entry): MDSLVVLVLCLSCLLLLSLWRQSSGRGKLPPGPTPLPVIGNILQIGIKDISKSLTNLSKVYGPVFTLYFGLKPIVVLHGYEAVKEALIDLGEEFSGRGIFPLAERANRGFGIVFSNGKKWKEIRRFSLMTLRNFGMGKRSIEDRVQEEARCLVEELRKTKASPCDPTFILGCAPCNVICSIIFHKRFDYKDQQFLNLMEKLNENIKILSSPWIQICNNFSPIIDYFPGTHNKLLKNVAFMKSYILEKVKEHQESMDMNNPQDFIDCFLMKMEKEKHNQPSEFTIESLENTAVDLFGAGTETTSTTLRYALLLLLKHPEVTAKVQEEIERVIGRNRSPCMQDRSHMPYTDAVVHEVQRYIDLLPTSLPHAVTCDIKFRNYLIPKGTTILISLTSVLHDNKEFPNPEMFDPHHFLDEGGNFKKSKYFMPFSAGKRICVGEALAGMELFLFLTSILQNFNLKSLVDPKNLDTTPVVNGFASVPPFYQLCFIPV

Cytochrome P450 3A4 = Cytochrome P450 3A4 (Homo sapiens, UniProt P08684); experiment: Inhibition of human CYP3A4; type: ADME
Cytochrome P450 3A4, sequence (P08684 whole entry): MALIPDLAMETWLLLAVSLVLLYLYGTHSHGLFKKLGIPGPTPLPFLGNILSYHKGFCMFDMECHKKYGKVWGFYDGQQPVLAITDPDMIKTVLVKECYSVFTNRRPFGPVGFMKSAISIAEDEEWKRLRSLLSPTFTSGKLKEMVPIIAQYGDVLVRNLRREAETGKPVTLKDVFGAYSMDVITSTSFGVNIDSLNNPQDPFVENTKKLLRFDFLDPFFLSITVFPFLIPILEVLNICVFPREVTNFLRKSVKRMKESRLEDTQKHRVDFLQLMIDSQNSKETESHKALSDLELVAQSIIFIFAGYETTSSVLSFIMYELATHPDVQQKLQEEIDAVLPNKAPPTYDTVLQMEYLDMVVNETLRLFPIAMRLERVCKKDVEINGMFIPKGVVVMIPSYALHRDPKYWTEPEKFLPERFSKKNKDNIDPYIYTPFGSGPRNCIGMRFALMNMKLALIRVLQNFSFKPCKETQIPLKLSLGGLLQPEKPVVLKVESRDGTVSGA

Cytochrome P450 2D6 = Cytochrome P450 2D6 (Homo sapiens, UniProt P10635); experiment: Inhibition of human CYP2D6; type: ADME
Cytochrome P450 2D6, sequence (P10635 whole entry): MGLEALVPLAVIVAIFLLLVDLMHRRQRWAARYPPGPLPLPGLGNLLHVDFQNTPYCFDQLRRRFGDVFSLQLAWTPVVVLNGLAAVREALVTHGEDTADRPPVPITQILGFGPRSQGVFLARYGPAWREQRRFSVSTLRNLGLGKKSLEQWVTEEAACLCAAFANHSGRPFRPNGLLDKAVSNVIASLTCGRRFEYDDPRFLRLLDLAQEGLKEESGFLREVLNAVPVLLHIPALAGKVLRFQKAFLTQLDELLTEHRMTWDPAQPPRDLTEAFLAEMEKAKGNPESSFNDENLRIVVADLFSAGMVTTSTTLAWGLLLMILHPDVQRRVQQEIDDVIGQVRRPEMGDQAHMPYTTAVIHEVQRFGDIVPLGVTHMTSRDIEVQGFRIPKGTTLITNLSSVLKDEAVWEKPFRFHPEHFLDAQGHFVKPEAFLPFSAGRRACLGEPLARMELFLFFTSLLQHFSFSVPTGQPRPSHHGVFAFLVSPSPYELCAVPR

[4] = Ratio of AUC in blood to plasma for Sprague-Dawley at 5 mg/kg, iv by liquid scintillation counting; type: ADME, organism-based; set-up: dose 5 mg/kg, route intravenous; details: rat, in vivo
In short: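 Male Sprague-Dawley rats, single i.v. bolus of [14C]drug. Blood by cardiac puncture from three noncannulated rats killed at each time from 0.25 to 168 h; plasma separated from an aliquot. Radioactivity by liquid scintillation counting. Parameters come from a composite profile of mean values, taking 1 g as equal to 1 ml.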

[5] = Half life in human plasma at 100 mg, iv by LC-MS/MS analysis; type: ADME, organism-based; in short: as §2
[6] = Cmax in human plasma at 100 mg, iv by LC-MS/MS analysis; type: ADME, organism-based; set-up: dose 100 mg, route intravenous; in short: as §2
Cytochrome P450 1A2 = target: T3, Cytochrome P450 1A2 (Homo sapiens, UniProt P05177); experiment: Inhibition of human CYP1A2; type: ADME
T3 sequence (P05177 whole entry): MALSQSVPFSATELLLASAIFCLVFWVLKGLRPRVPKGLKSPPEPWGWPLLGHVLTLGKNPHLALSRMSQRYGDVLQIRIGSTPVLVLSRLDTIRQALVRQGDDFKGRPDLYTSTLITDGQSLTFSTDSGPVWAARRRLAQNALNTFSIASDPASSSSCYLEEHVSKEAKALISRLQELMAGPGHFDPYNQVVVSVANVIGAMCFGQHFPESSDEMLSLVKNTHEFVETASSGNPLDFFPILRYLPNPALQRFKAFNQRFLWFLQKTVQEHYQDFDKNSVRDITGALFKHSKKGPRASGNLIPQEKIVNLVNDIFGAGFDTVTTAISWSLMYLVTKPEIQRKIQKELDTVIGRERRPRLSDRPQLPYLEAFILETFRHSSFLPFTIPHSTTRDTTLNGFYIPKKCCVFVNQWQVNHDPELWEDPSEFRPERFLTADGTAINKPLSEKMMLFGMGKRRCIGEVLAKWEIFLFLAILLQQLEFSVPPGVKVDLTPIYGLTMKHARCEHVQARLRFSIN

Cytochrome P450 2C8 [7] = target: T4, Cytochrome P450 2C8 (Homo sapiens, UniProt P10632); experiment: Inhibition of human CYP2C8 using rosiglitazone as a substrate; type: ADME; in short: as §1
T4 sequence (P10632 whole entry): T1 sequence (P10632 whole entry)

Cytochrome P450 2C8 [8] = target: T4, Cytochrome P450 2C8; experiment: Inhibition of human CYP2C8 using amodiaquine as a substrate; type: ADME
In short: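 CYP2C8 measured as amodiaquine N-deethylase in pooled human liver microsomes from 53 donors. Incubations run in duplicate. IC50 fitted from the concentration series.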

CCCCCOc1ccc(-c2ccc(-c3ccc(C(=O)N[C@H]4C[C@@H](O)[C@@H](O)NC(=O)[C@@H]5[C@@H](O)[C@@H](C)CN5C(=O)[C@H]([C@@H](C)O)NC(=O)[C@H]([C@H](O)[C@@H](O)c5ccc(O)cc5)NC(=O)[C@@H]5C[C@@H](O)CN5C(=O)[C@H]([C@@H](C)O)NC4=O)cc3)cc2)cc1 [ANIDULAFUNGIN] ({pTerphenylCO(4''-OnC5H11)}-[Orn(4R-OH,5R-OH)]T[Hyp][hTyr(3S-OH,4S-OH)]T[Pro(3S-OH,4S-Me)]; lactam 1-C)
inhibition at 17.5 µM (CYP2C8): 34.3% | IC50 (Cytochrome P450 2C19): > 17.5 µM | Tmax [1]: 1.78 h | CL (Plasma): 0.913 L/h | MRT [2]: 35.6 h | IC50 (Cytochrome P450 2B6): > 17.5 µM | Vd [3]: 32.6 L | IC50 (Cytochrome P450 2C9): > 17.5 µM | IC50 (Cytochrome P450 3A4): > 17.5 µM | IC50 (Cytochrome P450 2D6): > 17.5 µM | Ratio [4]: 1.5 | half-life [5]: 27.7 h | Cmax [6]: 3630 ng/mL | IC50 (Cytochrome P450 1A2): > 17.5 µM | IC50 (Cytochrome P450 2C8 [7]): > 17.5 µM | IC50 (Cytochrome P450 2C8 [8]): 12 µM

From ChEMBL document CHEMBL1629624, “In vitro and in vivo studies to characterize the clearance mechanism and potential cytochrome P450 interactions of anidulafungin” (Antimicrob Agents Chemother, 2009)
